# Calls of active or inactive are those of the source. The rule behind the calls is not given here.
# Assays:
# [1] = Bioavailability in CD-1 mouse at 1 mg/kg, iv administered as single dose measured up to 24 hrs; assay type: ADME, organism-based; conditions: in vivo
# In short: (§1)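 CD-1 mouse PK after single iv (1 mg/kg) and oral gavage (5 mg/kg) dosing, with plasma sampled to 24 h (n=3/timepoint) and measured by HPLC/MS/MS. F(%) = (AUC0-inf po × Dose iv)/(AUC0-inf iv × Dose po) × 100.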
# [2] = molecular target: Cytochrome P450 3A4 (Homo sapiens, UniProt P08684); assay: Inhibition of recombinant CYP3A4 (unknown origin) by fluorescence-based assay; assay type: ADME
# [3] = Oral bioavailability in CD-1 mouse at 5 mg/kg administered as single dose measured up to 24 hrs; assay type: ADME, organism-based; conditions: in vivo; in short: as §1
# [4] = Protein binding in plasma (unknown origin); assay type: ADME, cell-free
# [5] = molecular target: Gamma-secretase; assay: Modulation of gamma secretase in human SH-SY5Y cells overexpressing wild type APP751 assessed as effect on amyloid beta38 level by meso scale discovery; assay type: cell-based
# [6] = molecular target: Gamma-secretase; assay: Modulation of gamma secretase in human SH-SY5Y cells overexpressing wild type APP751 assessed as inhibition of amyloid beta (35 to 42 residues) formation incubated for overnight by ELISA; assay type: cell-based
# In short: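 SHSY5Y-APP751 cells plated at 75K/well and incubated overnight at 37 °C, then treated 24 h over 10 concentrations ([…]–10 μM, 1:3.16 steps, in duplicate). Medium Aβ42 measured by sandwich ELISA (Aβ35–42 capture, AP-conjugated Aβ1–12 detection, CDP-Star luminescence) against an Aβ42 standard curve.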
# [7] = molecular target: Cytochrome P450 2C19 (Homo sapiens, UniProt P33261); assay: Inhibition of recombinant CYP2C19 (unknown origin) by fluorescence-based assay; assay type: ADME
# In short: (§2)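 Recombinant CYP isoforms (five tested) screened for inhibition in fluorescence-based assays; IC50 in μM.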
# [8] = Tmax in CD-1 mouse at 5 mg/kg, po administered as single dose measured up to 24 hrs; assay type: ADME, organism-based; conditions: in vivo
# In short: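 Male CD-1 mice, 6–8 weeks old, single oral gavage dose in 5% NMP/95% PEG300. Plasma (K3EDTA, retro-orbital, under isoflurane) taken at 0.25, 0.5, 1, 2, 4, 8 and 24 h, n=3/timepoint, analysed by HPLC/MS/MS. Non-compartmental extravascular analysis (Model 200); Tmax taken directly from the data.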
# [9] = Ratio of drug concentration in CD-1 mouse brain to plasma at 5 mg/kg, po measured after 1 hr; assay type: ADME, organism-based
# In short: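 Male CD-1 mice dosed once iv (1 mg/kg) or by oral gavage (5 mg/kg). Brain and plasma collected 1 h post dose (n=3/timepoint). Drug levels by HPLC/MS/MS; brain/plasma ratio calculated from these levels.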
# [10] = molecular target: Voltage-gated inwardly rectifying potassium channel KCNH2 (Homo sapiens, UniProt Q12809); assay: Inhibition of human ERG expressed in HEK293 cells by patch clamp assay; assay type: cell-based
# [11] = molecular target: T1, Cytochrome P450 1A2 (Homo sapiens, UniProt P05177); assay: Inhibition of recombinant CYP1A2 (unknown origin) by fluorescence-based assay; assay type: ADME; in short: as §2
# T1 sequence (P05177 whole entry): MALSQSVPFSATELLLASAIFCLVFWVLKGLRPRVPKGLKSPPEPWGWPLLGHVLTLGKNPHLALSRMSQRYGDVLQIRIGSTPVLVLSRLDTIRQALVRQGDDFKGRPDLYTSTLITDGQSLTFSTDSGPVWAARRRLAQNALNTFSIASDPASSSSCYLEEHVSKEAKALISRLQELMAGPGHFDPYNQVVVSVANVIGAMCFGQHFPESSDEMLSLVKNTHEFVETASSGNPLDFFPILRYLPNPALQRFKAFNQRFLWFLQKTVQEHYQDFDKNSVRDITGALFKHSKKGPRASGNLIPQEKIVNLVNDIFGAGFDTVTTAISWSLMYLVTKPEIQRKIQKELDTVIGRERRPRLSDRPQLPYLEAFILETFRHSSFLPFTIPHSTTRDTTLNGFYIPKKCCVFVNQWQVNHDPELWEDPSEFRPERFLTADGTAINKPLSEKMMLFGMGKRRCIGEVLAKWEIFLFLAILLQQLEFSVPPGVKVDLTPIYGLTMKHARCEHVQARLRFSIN
# [12] = Volume of distribution at steady state in CD-1 mouse at 1 mg/kg, iv administered as single dose measured up to 24 hrs; assay type: ADME, organism-based; conditions: in vivo
# In short: (§3)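 Male CD-1 mice, 6–8 weeks old, single tail-vein dose in 3% NMP/45% PEG300/12% ethanol/40% sterile water. Retro-orbital plasma (K3EDTA) taken at 0.083, 0.25, 0.5, 1, 2, 4, 8 and 24 h, n=3/timepoint, analysed by HPLC/MS/MS. Non-compartmental analysis (Model 201, uniform weighting); Tmax read directly from the data.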
# [13] = molecular target: Gamma-secretase (Homo sapiens) (UniProt Q96BI3+Q9NZ42+Q8WW43+P49768+Q92542+P49810); assay: Modulation of gamma secretase in human SH-SY5Y cells overexpressing wild type APP751 assessed as effect on total amyloid beta level by meso scale discovery; assay type: cell-based
# In short: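 SHSY5Y cells stably overexpressing wild-type human APP751 treated with the compound over a concentration range. Aβ38, Aβ40, Aβ42 and total Aβ in the medium measured by MSD triplex immunoassay (4G8 detection, 2 h at room temperature). Concentrations back-fitted from standard curves.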
# [14] = AUClast in CD-1 mouse at 5 mg/kg, po administered as single dose measured up to 24 hrs; assay type: ADME, organism-based; parameters: route oral, dose 5 mg/kg, time <=24; conditions: in vivo
# In short: (§4)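 Male CD-1 mice, 6–8 weeks old, single dose by tail vein (1 mg/kg, 3% NMP/45% PEG300/12% ethanol/40% water) or oral gavage (5 mg/kg, 5% NMP/95% PEG300). Retro-orbital plasma sampled 0.083 (iv only) to 24 h, n=3/timepoint, and analysed by HPLC/MS/MS. Non-compartmental analysis. Half-life taken from the terminal phase using ≥3 non-zero points after Tmax.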
# [15] = test system: Gamma-secretase; assay: Inhibition of gamma secretase in human H4 cells overexpressing APP751 transfected with Myc-tagged Notch at 1 to 10 uM incubated for 24 hrs in presence of NICD by Western blot analysis; conditions: h4, 24 h
# [16] = Kinetic aqueous solubility of the compound in pH 7.4 PBS buffer by UV/Visible absorbance analysis; assay type: physicochemical; conditions: read-out: Kinetic_solubility
# In short: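 Kinetic solubility determined in PBS at pH 7.4 by UV/Vis absorbance, reported in μM.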
# [17] = Tmax in CD-1 mouse at 1 mg/kg, iv administered as single dose measured up to 24 hrs; assay type: ADME, organism-based; conditions: in vivo; in short: as §3
# [18] = molecular target: Gamma-secretase; assay: Modulation of gamma secretase in human SH-SY5Y cells overexpressing wild type APP751 assessed as effect on amyloid beta40 level by meso scale discovery; assay type: cell-based
# [19] = Cmax in CD-1 mouse at 5 mg/kg, po administered as single dose measured up to 24 hrs; assay type: ADME, organism-based; parameters: route oral, dose 5 mg/kg, time <=24; conditions: in vivo; in short: as §4
# [20] = AUC infinity in CD-1 mouse at 1 mg/kg, iv administered as single dose measured up to 24 hrs; assay type: ADME, organism-based; parameters: route intravenous, dose 1 mg/kg, time <=24; conditions: in vivo; in short: as §4
# [21] = Metabolic stability in rat liver microsomes assessed as parent compound remaining at 1 uM incubated for 30 mins; assay type: ADME, Microsome; conditions: 0.5 h
# In short: (§5)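 Test compound at 1 μM incubated 30 min with human, rat or mouse liver microsomes (1 mg/mL); parent remaining expressed as %.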
# [22] = Ratio of drug concentration in CD-1 mouse brain to plasma at 1 mg/kg, iv measured after 1 hr
# [23] = Cmax in CD-1 mouse at 1 mg/kg, iv administered as single dose measured up to 24 hrs; assay type: ADME, organism-based; parameters: route intravenous, dose 1 mg/kg, time <=24; conditions: in vivo; in short: as §4
# [24] = AUC infinity in CD-1 mouse at 5 mg/kg, po administered as single dose measured up to 24 hrs; assay type: ADME, organism-based; parameters: route oral, dose 5 mg/kg, time <=24; conditions: in vivo; in short: as §4
# [25] = molecular target: Cytochrome P450 2C9 (Homo sapiens, UniProt P11712); assay: Inhibition of recombinant CYP2C9 (unknown origin) by fluorescence-based assay; assay type: ADME; in short: as §2
# [26] = Metabolic stability in mouse liver microsomes assessed as parent compound remaining at 1 uM incubated for 30 mins; assay type: ADME, Microsome; conditions: 0.5 h; in short: as §5
# [27] = Half life in CD-1 mouse at 1 mg/kg, iv administered as single dose measured up to 24 hrs; assay type: ADME, organism-based; conditions: mouse, in vivo, 1 mg/kg, 24 h; in short: as §4
# [28] = molecular target: Cytochrome P450 2D6 (Homo sapiens, UniProt P10635); assay: Inhibition of recombinant CYP2D6 (unknown origin) by fluorescence-based assay; assay type: ADME; in short: as §2
# [29] = AUClast in CD-1 mouse at 1 mg/kg, iv administered as single dose measured up to 24 hrs; assay type: ADME, organism-based; parameters: route intravenous, dose 1 mg/kg, time <=24; conditions: in vivo; in short: as §4
# [30] = molecular target: Gamma-secretase; assay: Modulation of gamma secretase in human SH-SY5Y cells overexpressing wild type APP751 assessed as effect on amyloid beta42 level by meso scale discovery; assay type: cell-based
# [31] = Metabolic stability in human liver microsomes assessed as parent compound remaining at 1 uM incubated for 30 mins; assay type: ADME, Microsome; conditions: microsomes, 0.5 h, 1 µM; in short: as §5
# [32] = test system: Gamma-secretase; assay: Inhibition of gamma secretase in human H4 cells overexpressing APP751 transfected with Myc-tagged Notch assessed as accumulation of Notch substrate at 100 to 300 nM incubated for 24 hrs by Western blot analysis; assay type: cell-based; conditions: h4, 24 h, 0.3 µM, dose 100-300 nM
# In short: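 H4 neuroglioma cells stably overexpressing human APP751 were transfected with Myc-tagged NΔE Notch, then treated 24 h with 1 or 10 μM modulator, 100 or 300 nM DAPT, or vehicle. Cells harvested 48 h post-transfection. Western blot with anti-Myc detected NΔE and NICD; β-actin served as loading control.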
# Chain of Cytochrome P450 2C9 (P11712 whole entry): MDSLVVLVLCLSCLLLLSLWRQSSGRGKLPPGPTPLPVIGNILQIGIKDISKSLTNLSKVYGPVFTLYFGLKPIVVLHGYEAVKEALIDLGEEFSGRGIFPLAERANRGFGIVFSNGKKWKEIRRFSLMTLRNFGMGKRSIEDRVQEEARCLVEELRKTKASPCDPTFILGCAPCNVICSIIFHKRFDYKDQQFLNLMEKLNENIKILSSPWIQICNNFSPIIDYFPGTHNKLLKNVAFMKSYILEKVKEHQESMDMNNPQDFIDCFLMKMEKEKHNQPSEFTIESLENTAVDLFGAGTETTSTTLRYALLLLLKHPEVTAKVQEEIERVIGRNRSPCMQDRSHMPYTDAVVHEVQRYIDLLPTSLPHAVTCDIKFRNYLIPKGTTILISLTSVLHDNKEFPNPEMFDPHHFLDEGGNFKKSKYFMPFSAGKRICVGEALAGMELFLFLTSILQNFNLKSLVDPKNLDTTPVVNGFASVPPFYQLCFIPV
# Chain of Voltage-gated inwardly rectifying potassium channel KCNH2 (Q12809 whole entry): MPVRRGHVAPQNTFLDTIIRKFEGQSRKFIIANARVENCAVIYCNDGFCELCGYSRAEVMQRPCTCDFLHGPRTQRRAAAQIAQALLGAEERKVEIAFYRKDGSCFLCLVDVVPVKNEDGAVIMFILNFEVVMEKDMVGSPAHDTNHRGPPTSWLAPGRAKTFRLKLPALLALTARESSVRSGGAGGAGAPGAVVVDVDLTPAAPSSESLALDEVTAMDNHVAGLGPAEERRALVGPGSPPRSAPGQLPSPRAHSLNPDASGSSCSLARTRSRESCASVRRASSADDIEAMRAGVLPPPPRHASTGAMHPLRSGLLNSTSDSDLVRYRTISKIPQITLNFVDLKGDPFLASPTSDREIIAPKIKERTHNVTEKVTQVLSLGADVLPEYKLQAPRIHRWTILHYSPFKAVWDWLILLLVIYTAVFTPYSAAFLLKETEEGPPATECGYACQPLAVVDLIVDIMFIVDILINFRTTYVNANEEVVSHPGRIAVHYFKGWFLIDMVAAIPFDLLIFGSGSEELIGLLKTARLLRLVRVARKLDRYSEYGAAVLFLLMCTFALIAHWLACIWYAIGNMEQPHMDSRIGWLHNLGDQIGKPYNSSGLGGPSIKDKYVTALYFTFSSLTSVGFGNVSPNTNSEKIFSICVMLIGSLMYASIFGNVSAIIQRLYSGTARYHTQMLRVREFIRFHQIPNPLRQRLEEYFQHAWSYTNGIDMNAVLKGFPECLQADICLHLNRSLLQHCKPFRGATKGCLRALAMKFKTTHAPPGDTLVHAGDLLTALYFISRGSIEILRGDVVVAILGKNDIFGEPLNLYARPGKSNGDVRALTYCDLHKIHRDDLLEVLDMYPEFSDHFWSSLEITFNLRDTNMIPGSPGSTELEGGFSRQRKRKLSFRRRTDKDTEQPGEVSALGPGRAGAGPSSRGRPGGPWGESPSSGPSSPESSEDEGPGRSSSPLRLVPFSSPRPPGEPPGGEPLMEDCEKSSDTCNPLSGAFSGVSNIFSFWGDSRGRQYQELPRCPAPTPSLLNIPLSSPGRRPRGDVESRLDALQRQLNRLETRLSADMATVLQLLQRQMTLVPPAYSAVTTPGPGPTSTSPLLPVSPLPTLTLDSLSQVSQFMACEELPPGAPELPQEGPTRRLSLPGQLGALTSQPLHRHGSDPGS
# Chain of Cytochrome P450 3A4 (P08684 whole entry): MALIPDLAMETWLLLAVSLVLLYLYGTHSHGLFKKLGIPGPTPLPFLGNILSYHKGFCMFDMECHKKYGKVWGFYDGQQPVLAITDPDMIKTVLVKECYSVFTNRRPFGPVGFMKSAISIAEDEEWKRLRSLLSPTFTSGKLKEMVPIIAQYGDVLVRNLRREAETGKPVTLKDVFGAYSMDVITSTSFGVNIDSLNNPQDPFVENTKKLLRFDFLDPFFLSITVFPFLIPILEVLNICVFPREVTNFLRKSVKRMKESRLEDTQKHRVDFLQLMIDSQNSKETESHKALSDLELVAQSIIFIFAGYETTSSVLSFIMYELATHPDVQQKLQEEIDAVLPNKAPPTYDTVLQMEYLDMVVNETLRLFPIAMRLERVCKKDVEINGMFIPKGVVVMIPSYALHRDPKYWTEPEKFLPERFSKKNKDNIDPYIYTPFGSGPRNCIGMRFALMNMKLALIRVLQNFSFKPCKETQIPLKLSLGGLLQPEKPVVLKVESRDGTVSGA
# Chain of Cytochrome P450 2D6 (P10635 whole entry): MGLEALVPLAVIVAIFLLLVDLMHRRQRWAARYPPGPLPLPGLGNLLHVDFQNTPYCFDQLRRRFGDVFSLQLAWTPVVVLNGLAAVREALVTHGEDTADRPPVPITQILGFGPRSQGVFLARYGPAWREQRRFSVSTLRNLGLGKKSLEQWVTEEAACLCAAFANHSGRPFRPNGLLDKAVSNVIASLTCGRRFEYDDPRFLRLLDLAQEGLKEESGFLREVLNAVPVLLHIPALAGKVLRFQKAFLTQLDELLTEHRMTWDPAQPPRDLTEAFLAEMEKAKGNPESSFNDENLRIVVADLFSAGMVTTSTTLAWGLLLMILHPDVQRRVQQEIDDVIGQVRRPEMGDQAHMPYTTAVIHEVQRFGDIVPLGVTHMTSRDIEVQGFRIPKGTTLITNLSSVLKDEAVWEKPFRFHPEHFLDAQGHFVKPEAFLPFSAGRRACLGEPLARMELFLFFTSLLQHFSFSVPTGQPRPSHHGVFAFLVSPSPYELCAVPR
# Chain of Cytochrome P450 2C19 (P33261 whole entry, canonical isoform): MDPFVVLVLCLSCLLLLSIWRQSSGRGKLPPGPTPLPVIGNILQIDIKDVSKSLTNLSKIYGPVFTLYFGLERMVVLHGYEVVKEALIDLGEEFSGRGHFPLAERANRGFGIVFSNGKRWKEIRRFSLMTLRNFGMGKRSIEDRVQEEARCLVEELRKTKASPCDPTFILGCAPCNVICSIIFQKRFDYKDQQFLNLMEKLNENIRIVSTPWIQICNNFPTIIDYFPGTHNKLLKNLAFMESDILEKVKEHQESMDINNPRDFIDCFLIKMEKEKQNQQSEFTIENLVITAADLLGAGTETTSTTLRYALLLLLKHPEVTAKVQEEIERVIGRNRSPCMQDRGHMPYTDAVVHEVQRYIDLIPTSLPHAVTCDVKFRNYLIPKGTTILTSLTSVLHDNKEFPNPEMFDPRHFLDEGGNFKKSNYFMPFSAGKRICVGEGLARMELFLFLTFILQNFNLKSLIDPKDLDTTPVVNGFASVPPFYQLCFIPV
smiles,measurement,setting,value
CCn1nc2c(c1Nc1nc(-c3ccc(-n4cnc(C)c4)c(OC)n3)cs1)CCCC2,F,[1],100%
same,IC50,[2],3.7 µM
same,F,[3],53.7%
same,PPB,[4],99.6%
same,EC50,[5],0.305 µM
same,IC50,[6],0.06 µM
same,IC50,[7],5.9 µM
same,Tmax,[8],15 min
same,BPR,[9],0.4
same,IC50,[10],8.6 µM
same,IC50,[11],> 100 µM
same,Vdss,[12],1.413 L/kg
same,Activity,[13],inactive
same,AUClast,[14],1089 ng·h/mL
same,inhibition (INH),[15],Not Active
same,solubility kinetic,[16],4.5 µM
same,Tmax,[17],4.98 min
same,IC50,[18],0.104 µM
same,Cmax,[19],705 ng/mL
same,AUC,[20],463 ng·h/mL
same,Stabilty,[21],71%
same,BPR,[22],0.4
same,Cmax,[23],824 ng/mL
same,AUC,[24],1243 ng·h/mL
same,IC50,[25],9 µM
same,Stabilty,[26],64%
same,t1/2,[27],30 min
same,IC50,[28],> 100 µM
same,AUClast,[29],443 ng·h/mL
same,IC50,[30],0.058 µM
same,Stabilty,[31],36%
C[C@H](NC(=O)Cc1cc(F)cc(F)c1)C(=O)N[C@H](C(=O)OC(C)(C)C)c1ccccc1,inhibition (INH),[32],Active

# Source: ChEMBL document CHEMBL4699542, “Design and synthesis of novel methoxypyridine-derived gamma-secretase modulators” (Bioorg Med Chem, 2020)
